We go through 7 molecules from ChEMBL document CHEMBL1125703, “Synthesis, hydrolysis rates, supercomputer modeling, and antibacterial activity of bicyclic tetrahydropyridazinones” (J Med Chem, 1991).

Holding throughout (format): ADME
Details in all cases: buffer

Data set [1] can be described thus: Compound was evaluated for its hydrolysis at pH 10 half-life period (T1/2). In short, it runs like this:
(§1)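 Alkaline hydrolysis, i.e. chemical reactivity of the lactam ring with hydroxide ion, followed by pH stat at the pH named in the line. Ionic strength (μ) was 0.5 and the temperature 35 °C. Pseudo-first-order rate constants and half-lives were obtained under these conditions. Some entries are single determinations.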

Data set [2] is described as follows: Compound was evaluated for its hydrolysis at pH 9 expressed as pseudo first order rate constant (K) (micro = 0.5). An outline of the steps: as §1
Data set [3] is described as follows: Compound was evaluated for its hydrolysis at pH 9 half life period (T1/2). In short, it runs like this:
as §1

Data set [4] can be described thus: Compound was evaluated for its hydrolysis at pH 10 expressed as pseudo first order rate constant (K) (micro = 0.5). An outline of the steps:
as §1

Data set [5] can be described thus: Compound was evaluated for its hydrolysis at pH 9 for half life period (T1/2). An outline of the steps: as §1

For the molecule `CO/N=C(/C(=O)NC1CCN2CC(C(=O)[O-])=C(C(=O)[O-])N2C1=O)c1csc(N)n1.[Na+].[Na+]` (stereo not given), the half-life in data set [1] was 285 min; in data set [3], 2880 min. The k in data set [2] turned out to be 0.0144 h⁻¹; in data set [4], 0.146 h⁻¹.

`CO/N=C(/C(=O)NC1CN2CC(C#N)=C(C(=O)O)N2C1=O)c1csc(N)n1` (stereo not given): the k in data set [2] worked out at 1.73 h⁻¹. Also, the half-life in data set [3] was 24 min.

Molecule `CO/N=C(/C(=O)NC1CN2CC(C(=O)O)=C(C(=O)O)N2C1=O)c1csc(N)n1` (stereo not given) showed a half-life in data set [1] of 128 min. In data set [4], the k was determined as 0.324 h⁻¹.

Take `CO/N=C(/C(=O)NC1CCN2CC(C(C)=O)=C(C(=O)O)N2C1=O)c1csc(N)n1` (stereo not given): the k in data set [2] worked out at 3.16 h⁻¹. The molecule further showed a half-life in data set [5] of 13.2 min.

`CO/N=C(\C(=O)NC1CN2CC(C(C)=O)=C(C(=O)O)N2C1=O)c1csc(N)n1` (stereo not given): the k in data set [2] worked out at 0.724 h⁻¹. This molecule gave a half-life in data set [3] of 57.6 min.

Molecule `CO/N=C(/C(=O)NC1CCN2CC(C#N)=C(C(=O)O)N2C1=O)c1csc(N)n1` (stereo not given) gave a k in data set [2] of 1.75 h⁻¹. The same molecule had a half-life in data set [3] of 24 min.

For `CC1(C)S[C@@H]2[C@H](NC(=O)COc3ccccc3)C(=O)N2[C@H]1C(=O)O` [PENICILLIN V], the k in data set [4] amounted to 0.248 h⁻¹.
